Data: ChEMBL document CHEMBL5136969, “A niclosamide-tobramycin hybrid adjuvant potentiates cefiderocol against P. aeruginosa” (2021)
In brackets after ≈: the same amount, converted by molar mass. Activity calls are given as the source filed them.

How the values were obtained:
Pseudomonas aeruginosa [1] = assay: Potentiation of linezolid-induced antibiotic activity against Pseudomonas aeruginosa PAO1 assessed as MIC fold reduction at 8 ug/ml after 18 hrs by microbroth dilution method; format: functional; settings: dose 8 µg/ml
How it was run: (§1)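 Adjuvant held at a fixed 8 μg/mL while the antibiotic was 2-fold serially diluted in Mueller-Hinton broth (MHB), per CLSI microbroth dilution. Overnight cultures were adjusted in saline to 0.5 McFarland, then diluted 1:50 in MHB to about 5 × 10^5 CFU/mL final, and incubated 18 h at 37 °C. MIC was the lowest concentration with no visible turbidity, confirmed at 590 nm. Fold potentiation = MIC alone / MIC with adjuvant.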

Escherichia coli [2] = assay: Antibacterial activity against Escherichia coli 107115 assessed as reduction in bacterial growth after 18 hrs by microbroth dilution method; format: functional
How it was run: (§2)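 CLSI microbroth dilution in MHB. Overnight cultures were adjusted to 0.5 McFarland in saline, diluted 1:50, and inoculated at about 5 × 10^5 CFU/mL. Agents were 2-fold serially diluted and incubated 18 h at 37 °C. MIC is the lowest concentration without visible turbidity, confirmed by absorbance at 590 nm. Medium with and without cells served as controls.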

Acinetobacter baumannii [3] = assay: Potentiation of minocycline-induced antibiotic activity against Acinetobacter baumannii ATCC 17978 assessed as MIC fold reduction at 8 ug/ml after 18 hrs by microbroth dilution method; format: functional; settings: dose 8 µg/ml; how it was run: as §1
Escherichia coli [4] = assay: Potentiation of moxifloxacin-induced antibiotic activity against Escherichia coli ATCC 25922 assessed as MIC fold reduction at 8 ug/ml after 18 hrs by microbroth dilution method; format: functional; settings: dose 8 µg/ml; how it was run: as §1
Pseudomonas aeruginosa [5] = assay: Potentiation of cefiderocol-induced antibiotic activity against […] Pseudomonas aeruginosa PAO1 assessed as MIC fold reduction at 8 ug/ml after 18 hrs by microbroth dilution method; format: functional, organism-based; settings: dose 8.0 µg/ml
How it was run: (§3)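 Initial screen in MHB using a fixed 8 μg mL−1 of adjuvant combined with each antibiotic under 2-fold dilution. Broth microdilution used about 5 × 10^5 CFU/mL at 37 °C for 18 h, with visible turbidity read and confirmed at 590 nm. Fold-potentiation = antibiotic MIC alone ÷ antibiotic MIC with adjuvant.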

Acinetobacter baumannii [6] = assay: Antibacterial activity against Acinetobacter baumannii AB031 assessed as reduction in bacterial growth after 18 hrs by microbroth dilution method; format: functional; how it was run: as §2
Pseudomonas aeruginosa [7] = assay: Antibacterial activity against MDR clinical isolate Pseudomonas aeruginosa PA101885 assessed as reduction in bacterial growth after 18 hrs in presence of cefiderocol by microbroth dilution method; format: functional
How it was run: (§4)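 Checkerboard in MHB (iron-replete, not iron-depleted CAMHB). Cefiderocol was 2-fold serially diluted along one axis and the adjuvant along the other. Inoculum was 0.5 McFarland diluted 1:50, about 5 × 10^5 CFU/mL final. Incubation was 18 h at 37 °C, with turbidity read visually and confirmed at 590 nm. FIC was the MIC in combination over the MIC alone for each agent, and the FIC index was their sum. Cut-offs were ≤0.5 synergy, >0.5–4 additive, >4 antagonism.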

Pseudomonas aeruginosa [8] = assay: Antibacterial activity against MDR clinical isolate Pseudomonas aeruginosa PA100036 assessed as reduction in bacterial growth after 18 hrs in presence of cefiderocol by microbroth dilution method; format: functional
How it was run: (§5)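 Checkerboard in MHB. Cefiderocol was 2-fold serially diluted along one axis and the adjuvant along the other. Inoculum was prepared from 0.5 McFarland saline suspensions diluted 1:50 in MHB, giving about 5 × 10^5 CFU/mL final. Plates ran 18 h at 37 °C, with turbidity confirmed at 590 nm. FIC = combination MIC ÷ MIC alone for each agent, and FIC index = sum of both. Interpretation: ≤0.5 synergy, >0.5–4 additive, >4 antagonism.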

Acinetobacter baumannii [9] = assay: Potentiation of cefiderocol-induced antibiotic activity against Acinetobacter baumannii ATCC 17978 assessed as MIC fold reduction at 8 ug/ml after 18 hrs by microbroth dilution method; format: functional; settings: dose 8 µg/ml; how it was run: as §3
Escherichia coli [10] = assay: Potentiation of colistin-induced antibiotic activity against Escherichia coli ATCC 25922 assessed as MIC fold reduction at 8 ug/ml after 18 hrs by microbroth dilution method; format: functional; settings: dose 8 µg/ml; how it was run: as §1
Klebsiella pneumoniae = assay: Antibacterial activity against Klebsiella pneumoniae KP116381 assessed as potentiation of cefiderocol antibacterial activity by measuring FIC after 18 hrs by microbroth dilution method; format: functional; how it was run: as §5
Pseudomonas aeruginosa [11] = assay: Antibacterial activity against Pseudomonas aeruginosa PAO1 assessed as reduction in bacterial growth after 18 hrs by microbroth dilution method; format: functional
How it was run: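 CLSI broth microdilution. Overnight cultures were adjusted in saline to 0.5 McFarland, diluted 1:50 in Mueller-Hinton broth (MHB), and inoculated at about 5 × 10^5 CFU/mL. Agents were 2-fold serially diluted in MHB, mixed 1:1 with inoculum, and held at 37 °C for 18 h. MIC was the lowest concentration with no visible turbidity, confirmed at 590 nm.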

Escherichia coli [12] = assay: Potentiation of aztreonam-induced antibiotic activity against Escherichia coli ATCC 25922 assessed as MIC fold reduction at 8 ug/ml after 18 hrs by microbroth dilution method; format: functional; settings: dose 8 µg/ml; how it was run: as §3
Enterobacter cloacae = assay: Antibacterial activity against Enterobacter cloacae 117029 assessed as reduction in bacterial growth after 18 hrs in presence of cefiderocol by microbroth dilution method; format: functional
How it was run: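 Checkerboard in Mueller-Hinton broth: cefiderocol 2-fold diluted on one axis, adjuvant 2-fold on the other. Overnight cultures were adjusted to 0.5 McFarland in saline, diluted 1:50 in MHB, and inoculated at about 5 × 10^5 CFU/mL. Incubation was 18 h at 37 °C. Turbidity was read visually and confirmed at 590 nm. FIC index = FIC of antibiotic + FIC of adjuvant; ≤0.5 synergy, >4 antagonism.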

Pseudomonas aeruginosa [13] = assay: Potentiation of cefiderocol-induced antibiotic activity against MDR clinical isolate Pseudomonas aeruginosa PA259 assessed as MIC fold reduction at 8 ug/ml after 18 hrs by microbroth dilution method; format: functional, organism-based; settings: dose 8.0 µg/ml; how it was run: as §3
Escherichia coli [14] = assay: Potentiation of rifampicin-induced antibiotic activity against Escherichia coli ATCC 25922 assessed as MIC fold reduction at 8 ug/ml after 18 hrs by microbroth dilution method; format: functional; settings: dose 8 µg/ml
Pseudomonas aeruginosa [15] = assay: Antibacterial activity against colistin-resistant clinical isolate Pseudomonas aeruginosa PA101243 assessed as reduction in bacterial growth after 18 hrs in presence of cefiderocol by microbroth dilution method; format: functional; how it was run: as §4
Pseudomonas aeruginosa [16] = assay: Potentiation of ceftolozane-induced antibiotic activity against […] Pseudomonas aeruginosa PAO1 assessed as MIC fold reduction at 8 ug/ml after 18 hrs by microbroth dilution method; format: functional, organism-based; settings: dose 8.0 µg/ml; how it was run: as §1
Pseudomonas aeruginosa [17] = assay: Potentiation of trimethoprim-induced antibiotic activity against Pseudomonas aeruginosa PAO1 assessed as MIC fold reduction at 8 ug/ml after 18 hrs by microbroth dilution method; format: functional; settings: dose 8 µg/ml
[18] = system: Staphylococcus epidermidis; assay: Antibacterial activity against methicillin-resistant Staphylococcus epidermidis 61589 assessed as reduction in bacterial growth after 18 hrs by microbroth dilution method; format: functional
How it was run: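 Broth microdilution per CLSI in Mueller-Hinton broth (MHB). Overnight cultures were adjusted to 0.5 McFarland in saline, diluted 1:50 in MHB, and added at about 5 × 10^5 CFU/mL final to equal volumes of 2-fold serial dilutions of agent. Incubation was 18 h at 37 °C. MIC was the lowest concentration with no visible turbidity, confirmed by absorbance at 590 nm.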

Acinetobacter baumannii [19] = assay: Potentiation of pleuromutilin-induced antibiotic activity against Acinetobacter baumannii ATCC 17978 assessed as MIC fold reduction at 8 ug/ml after 18 hrs by microbroth dilution method; format: functional; settings: dose 8 µg/ml

NC[C@H]1O[C@H](O[C@H]2[C@H](OCCCCc3cn(-c4ccc(NC(=O)c5cc(Cl)ccc5O)cc4)nn3)[C@@H](O[C@H]3O[C@H](CO)[C@@H](O)[C@H](N)[C@H]3O)[C@H](N)C[C@@H]2N)[C@H](N)C[C@@H]1O
fold change (FC) (Pseudomonas aeruginosa [1]): 4
MIC (Escherichia coli [2]): > 128 mg/L
fold change (FC) (Acinetobacter baumannii [3]): 4
fold change (FC) (Escherichia coli [4]): 4
Activity (Pseudomonas aeruginosa [5]): Active
MIC (Acinetobacter baumannii [6]): > 128 mg/L
MIC (Pseudomonas aeruginosa [7]): 2 mg/L
MIC (Pseudomonas aeruginosa [8]): 0.25 mg/L
fold change (FC) (Acinetobacter baumannii [9]): 4
fold change (FC) (Escherichia coli [10]): 4
FIC (Klebsiella pneumoniae): 0.5
MIC (Pseudomonas aeruginosa [11]): 64 mg/L (≈ 76.5 µM)
fold change (FC) (Escherichia coli [12]): 4
MIC (Enterobacter cloacae): 4 mg/L
Activity (Pseudomonas aeruginosa [13]): Active
fold change (FC) (Escherichia coli [14]): 4
MIC (Pseudomonas aeruginosa [15]): 2 mg/L
Activity (Pseudomonas aeruginosa [16]): Active
fold change (FC) (Pseudomonas aeruginosa [17]): 4
MIC [18]: 128 mg/L (≈ 153 µM)
fold change (FC) (Acinetobacter baumannii [19]): 4
